A selection: hits, their analogues and other compounds. The true share with any hit is near 1.9%.
TAG inh: inhibitors of triacylglycerol accumulation | 230,000 compounds, 0.66% hits | inhibition, % at 12.5 µM | H9c2 cells, Nile Red lipid (TAG) fluorescence; cells loaded with 200 µM oleic acid;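 active means pattern-corrected inhibition of lipid staining of at least 50% with the nuclear-stain viability signal not falling by more than 50%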
ABHD5 PLIN5 PPI: blocks binding of human ABHD5 to perilipin-5; AID 602281; 360,000 compounds, 0.78% hits; Q00G26+Q8WTS1; inhibition, % at 4 µM; Split G. princeps luciferase complementation, luminescence, 4 h;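 active means inhibition above the mean inhibition across every tested compound plus 3 SD, cut at about 22% in these data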
GAA850 FXN act: increases GAA850 frataxin promoter reporter activity | HEK293 lucGAA850 FXN promoter luciferase reporter, 24 h; percent of 10 µM SAHA response | activation, % at 6 µM | 360,000 compounds, 0.56% hits;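 active means activation above the average of all compounds screened plus 3 SD, cutoff fixed separately per campaign, cut at about 7.5% in these data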
Hsp70 act: switches on Hsp70 transcription; HeLa Hsp70 promoter luciferase reporter, luminescence; scaled: vehicle 0, proteasome-inhibitor control 100%; activation, % at 10 µM; 200,000 compounds, 0.04% hits; AID 1203;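 active means activation above the mean across all tested compounds plus 3 SD, cutoff set per campaign, cut at about 5.5% in these data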
Rad51 HR inh: blocks human Rad51 in homologous recombination; hRad51 DNA strand exchange, fluorescence dequenching; inhibition, % at 10 µM; 200,000 compounds, 0.085% hits; AID 1385;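 active means inhibition above 40% at the single screening dose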
Target sequence (Q06609 whole entry, looked up): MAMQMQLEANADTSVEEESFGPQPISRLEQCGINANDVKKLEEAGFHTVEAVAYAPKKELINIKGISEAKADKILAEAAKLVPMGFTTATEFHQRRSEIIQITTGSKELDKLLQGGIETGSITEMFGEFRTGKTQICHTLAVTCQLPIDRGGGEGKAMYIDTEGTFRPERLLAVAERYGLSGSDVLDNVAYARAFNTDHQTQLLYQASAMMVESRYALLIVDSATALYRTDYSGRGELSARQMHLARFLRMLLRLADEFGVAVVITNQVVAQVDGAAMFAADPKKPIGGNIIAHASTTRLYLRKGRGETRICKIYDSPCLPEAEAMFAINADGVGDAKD
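System: human Rad51 nucleoprotein filaments preassembled on unlabelled ssDNA. Reagent: labelled 47-mer dsDNA for strand exchange. Schedule: 30-min compound preincubation and 15-min exchange, both room temperature. Measured by: FRET fluorescence dequenching, excitation 485 nm, emission 520 nm. Read-out: Fluorescence-based percent inhibition, control- and blank-normalised. Benchmarks: plate controls and plate blanks.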
HIF act: HIF pathway transcriptional activation | AID 1910 | activation, % at 7.5 µM (by protocol) | U2OS HRE-luciferase reporter, luminescence; normalized: DMSO 0%, desferrioxamine 100% | 300,000 compounds, 0.32% hits;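 active means mean activation of at least 10% of the iron chelator positive control signal, with at least half of replicates also reaching 10%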
GAA30 counter: counter-screen for GAA850 frataxin promoter activators: GAA30 promoter activation; shares compounds with GAA850 FXN act; HEK293 lucGAA30 FXN promoter luciferase, 24 h; DMSO = 0%, 5 µM ipriflavone = 100%; activation, % at 6 µM; 1,900 compounds, 66% hits; AID 588350;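 active means mean activation above the mean of solvent-only control wells plus 3 SD, cut at about 22% in these data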;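 further: counterscreen of GAA850 promoter hits where activity marks nonselective or luminescence artifacts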
FXN GAA850 conf: GAA850 FXN promoter activation confirmation; HEK293 lucGAA850 FXN promoter luciferase reporter, 24 h; 100% = activation by SAHA; 1,900 compounds, 86% hits; shares compounds with GAA850 FXN act; activation, % at 6 µM;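 active means mean activation above a set limit taken from the primary screen, cut at about 8% in these data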
Numbers stand for hits.

How did CCNc1ccc(Br)cc(C(=O)/C=C/c2ccc3c(c2)OCO3)c1=O do in these assays?
TAG inh: inactive; ABHD5 PLIN5 PPI: inactive; GAA850 FXN act: inactive; Hsp70 act: inactive; Rad51 HR inh: inactive; HIF act: inactive

How did COC(=O)c1c(-c2ccc(F)cc2)csc1NC(=O)c1ccco1 do in these assays?
TAG inh: inactive; ABHD5 PLIN5 PPI: inactive; GAA850 FXN act: 9.6; Hsp70 act: inactive; Rad51 HR inh: inactive; HIF act: inactive; GAA30 counter: 90.5; FXN GAA850 conf: 38.4

Results for O=C(Oc1c(CN2CCOCC2)cc(Cl)c2cccnc12)c1ccccc1F ?
TAG inh: inactive; ABHD5 PLIN5 PPI: inactive; GAA850 FXN act: 7.7; Hsp70 act: inactive; Rad51 HR inh: inactive; HIF act: inactive; GAA30 counter: inactive; FXN GAA850 conf: 14

What do the screens show for `COc1cc(O)c2c(=O)c(-c3ccc(O[C@@H]4O[C@H](CO)[C@@H](O)[C@H](O)[C@H]4O)cc3)coc2c1`?
ABHD5 PLIN5 PPI: inactive; GAA850 FXN act: 9.0; HIF act: inactive; GAA30 counter: 108; FXN GAA850 conf: 31

Results for CC1(C)Cc2c(C#N)c(NCCO)nc(-c3ccco3)c2CO1 ?
TAG inh: inactive; ABHD5 PLIN5 PPI: inactive; GAA850 FXN act: inactive; Rad51 HR inh: inactive; HIF act: inactive

What do the screens show for `CC(C)=CCC/C(C)=C/C=N/NC(=O)c1ccccc1[N+](=O)[O-]`?
ABHD5 PLIN5 PPI: inactive; GAA850 FXN act: 8.6; Hsp70 act: inactive; Rad51 HR inh: inactive; HIF act: inactive; GAA30 counter: inactive; FXN GAA850 conf: inactive

How did COc1ccc(Cl)cc1NC(=O)CSc1nnc(COc2ccccc2)n1C do in these assays?
ABHD5 PLIN5 PPI: inactive; GAA850 FXN act: inactive; Hsp70 act: inactive; Rad51 HR inh: inactive

How did CCOc1ccc(CCNC(=O)COC(=O)COc2ccc(Br)cc2)cc1OCC do in these assays?
TAG inh: inactive; ABHD5 PLIN5 PPI: inactive; GAA850 FXN act: inactive; HIF act: inactive

Results for CC(=O)Nc1ccc(NC(=O)CCNC(=O)c2ccccc2Cl)cc1 ?
ABHD5 PLIN5 PPI: inactive; GAA850 FXN act: inactive; HIF act: inactive

Results for Cc1ccc(C(=O)OC(C(=O)Nc2ccc(Cl)cc2C(F)(F)F)c2ccccc2)cc1 (stereo unspecified) ?
TAG inh: inactive; ABHD5 PLIN5 PPI: inactive; GAA850 FXN act: inactive; Hsp70 act: inactive; Rad51 HR inh: inactive; HIF act: inactive

How did CCOc1nc(C)ccc1-c1noc(-c2ccco2)n1 do in these assays?
ABHD5 PLIN5 PPI: inactive; GAA850 FXN act: 7.7; Hsp70 act: inactive; Rad51 HR inh: inactive; HIF act: inactive; GAA30 counter: 53.4; FXN GAA850 conf: 18.1

How did Cc1[nH]c2ccccc2c1SCc1ccccc1 do in these assays?
TAG inh: inactive; ABHD5 PLIN5 PPI: inactive; GAA850 FXN act: 15.4; Hsp70 act: inactive; Rad51 HR inh: inactive; HIF act: inactive; GAA30 counter: inactive; FXN GAA850 conf: inactive

How did C=CCNc1nc(Nc2ccc(OC)cc2)nc(OC)n1 do in these assays?
TAG inh: inactive; ABHD5 PLIN5 PPI: inactive; GAA850 FXN act: inactive; Hsp70 act: inactive; Rad51 HR inh: inactive; HIF act: inactive

Results for O=C(c1cc(-c2ccc(F)cc2)nc2ccccc12)N1CCC1 ?
TAG inh: inactive; ABHD5 PLIN5 PPI: inactive; GAA850 FXN act: inactive

How did S=C(Nc1ccc(Cl)cc1)c1nc2ccccc2[nH]1 do in these assays?
ABHD5 PLIN5 PPI: inactive; GAA850 FXN act: 7.8; Hsp70 act: inactive; Rad51 HR inh: inactive; HIF act: inactive; GAA30 counter: 113.3; FXN GAA850 conf: 33.2
